# According to ChEMBL document CHEMBL4706631, “Potent and Selective Mitogen-Activated Protein Kinase Kinase 1/2 (MEK1/2) Heterobifunctional Small-molecule Degraders” (J Med Chem, 2020):
# Activity calls are given as the source filed them. No cut-off for these calls is given here.
# Key:
# [1] = system: SU-DHL-1; test: Antiproliferative activity against human SU-DHL-1 cells incubated for 3 days by WST8 assay; format: functional; conditions: SU-DHL-1, 72 h, time 3 day
# [2] = system: HT-29; test: Inhibition of colony formation in human HT-29 cells at 10 to 100 nM incubated for 10 days by crystal violet staining based assay; format: functional, cell-based; conditions: dose 10-100 nM, time 10.0 day
# Procedure, shortened: (§1)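 HT-29 clonogenic assay: cells were exposed to compounds for 10 days, then fixed and stained with crystal violet. Two independent experiments.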
# [3] = system: NCI-H3122; test: Inhibition of ERK phosphorylation in human NCI-H3122 cells at 0.3 to 3 uM and incubated for 24 hrs by Western blot analysis; format: cell-based; conditions: dose 0.3-3 µM
# Procedure, shortened: (§2)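 H3122 and SU-DHL-1 cells were treated with compounds, and MEK1/2, pMEK and pERK were assessed by Western blot of lysates.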
# [4] = system: NCI-H3122; test: Antiproliferative activity against human NCI-H3122 cells at 0.014 to 3.33 uM incubated for 3 days by WST8 assay; format: functional, cell-based; conditions: dose 0.014-3.33 µM, time 3.0 day
# Procedure, shortened: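 NCI-H3122 cells were exposed to serial compound dilutions for 3 days, with WST-8 live-cell readout. Each concentration was run in triplicate. Student's t-test per concentration versus DMSO.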
# [5] = system: HT-29; test: Effect on global proteome expression in human HT-29 cells at 0.1 uM incubated for 8 hrs by mass spectrometry analysis based global proteome analysis; format: functional, cell-based
# Procedure, shortened: (§3)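 HT-29 cells were treated 8 h (0.1% DMSO vehicle) and then lysed in 8 M urea/100 mM Tris pH 8.0 with sonication. Proteins were reduced with 5 mM DTT, alkylated with 15 mM IAA and digested overnight with trypsin (1:100). Peptides were analysed on a 130 min nanoLC gradient by Q Exactive HF-X data-dependent MS (top-20 HCD). Run in duplicate.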
# [6] = system: HT-29; test: Inhibition of ERK phosphorylation in human HT-29 cells at 0.3 to 3 uM incubated for 24 hrs by Western blot analysis; format: cell-based; conditions: dose 0.3-3 µM
# [7] = system: SU-DHL-1; test: Inhibition of ERK phosphorylation in human SU-DHL-1 cells at 0.3 to 3 uM and incubated for 24 hrs by Western blot analysis; format: cell-based; conditions: dose 0.3-3 µM; procedure, shortened: as §2
# [8] = system: SK-MEL-28; test: Antiproliferative activity against human SK-MEL-28 cells incubated for 3 days by WST8 assay; format: functional; conditions: SK-MEL-28, 72 h, time 3 day
# [9] = system: HT-29; test: Antiproliferative activity against human HT-29 cells incubated for 3 days by WST8 assay; format: functional; conditions: HT-29, 72 h, time 3 day
# [10] = Toxicity in Swiss albino mouse assessed as drug tolerability at 50 mg/kg, ip administered as single dose and measured up to 8 hrs; format: organism-based; conditions: in vivo
# [11] = system: HT-29; test: Inhibition of ERK phosphorylation in human HT-29 cells pre-incubated for 2 hrs followed by compound addition at 0.1 uM and further incubated for 8 hrs by Western blot analysis
# [12] = Toxicity in Swiss albino mouse assessed as induction of adverse events at 50 mg/kg, ip administered as single dose and measured up to 8 hrs; format: organism-based; conditions: in vivo
# [13] = system: HT-29; test: Inhibition of ERK phosphorylation in human HT-29 cells pre-incubated with VH032 for 2 hrs followed by compound addition at 0.1 uM and further incubated for 8 hrs by Western blot analysis; format: cell-based
# [14] = system: HT-29; test: Inhibition of ERK phosphorylation in human HT-29 cells pre-incubated with PD0325901 for 2 hrs followed by compound addition at 0.1 uM and further incubated for 8 hrs by Western blot analysis; format: cell-based
# [15] = system: SK-MEL-28; test: Inhibition of ERK phosphorylation in human SK-MEL-28 cells at 0.0001 to 3 uM incubated for 24 hrs by Western blot analysis; format: cell-based; conditions: dose 0.0001-3 µM
# [16] = system: HT-29; test: Inhibition of ERK phosphorylation in human HT-29 cells pre-incubated with MLN4924 for 2 hrs followed by compound addition at 0.1 uM and further incubated for 8 hrs by Western blot analysis; format: cell-based
# [17] = system: HT-29; test: Inhibition of ERK phosphorylation in human HT-29 cells pre-incubated with MG-132 for 2 hrs followed by compound addition at 0.1 uM and further incubated for 8 hrs by Western blot analysis; format: cell-based
# [18] = Drug level in Swiss albino mouse plasma at 50 mg/kg, ip administered as single dose and measured up to 8 hrs by LC-MS/MS analysis; format: ADME, organism-based; conditions: in vivo
# [19] = Toxicity in Swiss albino mouse assessed as effect on clinical signs at 50 mg/kg, ip administered as single dose and measured up to 8 hrs; format: organism-based; conditions: in vivo
# [20] = system: HT-29; test: Inhibition of ERK phosphorylation in human HT-29 cells incubated for 24 hrs by Western blot analysis; format: cell-based
# [21] = system: HT-29; test: Inhibition of colony formation in human HT-29 cells at 30 to 300 nM incubated for 10 days by crystal violet staining based assay; format: functional, cell-based; conditions: dose 30-300 nM, time 10.0 day; procedure, shortened: as §1
# [22] = system: HT-29; test: Inhibition of ERK phosphorylation in human HT-29 cells pre-incubated with MLN4924 for 2 hrs followed by compound addition at 0.3 uM and further incubated for 8 hrs by Western blot analysis; format: cell-based
# [23] = system: HT-29; test: Inhibition of ERK phosphorylation in human HT-29 cells at 0.3 uM and further incubated for 8 hrs by Western blot analysis
# [24] = system: HT-29; test: Inhibition of ERK phosphorylation in human HT-29 cells pre-incubated with PD0325901 for 2 hrs followed by compound addition at 0.3 uM and further incubated for 8 hrs by Western blot analysis; format: cell-based
# [25] = system: HT-29; test: Inhibition of ERK phosphorylation in human HT-29 cells pre-incubated with POMA for 2 hrs followed by compound addition at 0.3 uM and further incubated for 8 hrs by Western blot analysis; format: cell-based
# [26] = system: HT-29; test: Inhibition of ERK phosphorylation in human HT-29 cells pre-incubated with MG132 for 2 hrs followed by compound addition at 0.3 uM and further incubated for 8 hrs by Western blot analysis; format: cell-based
# [27] = system: HT-29; test: Antiproliferative activity against human HT-29 cells at 0.00017 to 10 uM in presence of 100 nM PLX4032 incubated for 3 days by WST-8 assay; format: functional, cell-based; conditions: dose 0.00017-10 µM, time 3.0 day
# Procedure, shortened: (§4)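 Cells grown in DMEM, RPMI-1640 or EMEM with 10% FBS and penicillin/streptomycin. They were exposed for 3 days to a dilution series of degrader combined with fixed PLX4032 (100 nM) or ZSTK474 (400 nM). Live-cell signal was read by WST-8. Triplicate points, mean ± SD of three independent experiments. Student's t-test per concentration versus DMSO.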
# [28] = system: SK-MEL-28; test: Antiproliferative activity against human SK-MEL-28 cells at 0.00017 to 10 uM in presence of 400 nM ZSTK474 incubated for 3 days by WST-8 assay; format: functional, cell-based; conditions: dose 0.00017-10 µM, time 3.0 day; procedure, shortened: as §4
# [29] = system: HT-29; test: Antiproliferative activity against human HT-29 cells at 0.00017 to 10 uM in presence of 400 nM ZSTK474 incubated for 3 days by WST-8 assay; format: functional, cell-based; conditions: dose 0.00017-10 µM, time 3.0 day; procedure, shortened: as §4
# [30] = system: SK-MEL-28; test: Antiproliferative activity against human SK-MEL-28 cells at 0.00017 to 10 uM in presence of 100 nM PLX4032 incubated for 3 days by WST-8 assay; format: functional, cell-based; conditions: dose 0.00017-10 µM, time 3.0 day; procedure, shortened: as §4
# [31] = system: HT-29; test: Effect on global proteome expression in human HT-29 cells at 0.3 uM incubated for 8 hrs by mass spectrometry analysis based global proteome analysis; format: functional, cell-based; procedure, shortened: as §3
compound,measurement,setting,value
Cc1ncsc1-c1ccc([C@H](C)NC(=O)[C@@H]2C[C@@H](O)CN2C(=O)[C@@H](NC(=O)COCCOCCOCCNC(=O)CCc2ccc(S(=O)(=O)Nc3cc(C)c(=O)n(C)c3Nc3ccc(I)cc3F)cc2)C(C)(C)C)cc1,GI50,[1],2400 nM
Cc1ncsc1-c1ccc([C@H](C)NC(=O)[C@H]2C[C@H](O)CN2C(=O)[C@@H](NC(=O)CCCCCCCCCCCNCCCCONC(=O)c2ccc(F)c(F)c2Nc2ccc(I)cc2F)C(C)(C)C)cc1,inhibition,[2],inactive
same,inhibition,[3],inactive
same,Activity,[4],inactive
same,Activity,[5],inactive
same,inhibition,[6],inactive
same,inhibition,[7],inactive
Cc1ncsc1-c1ccc([C@H](C)NC(=O)[C@@H]2C[C@@H](O)CN2C(=O)[C@@H](NC(=O)CCCCCCCCCCNCCCONC(=O)c2ccc(F)c(F)c2Nc2ccc(I)cc2F)C(C)(C)C)cc1,GI50,[8],83 nM
same,GI50,[9],130 nM
Cc1ncsc1-c1ccc([C@H](C)NC(=O)[C@@H]2C[C@@H](O)CN2C(=O)[C@@H](NC(=O)CCCCCCCCCCN(C)CCCONC(=O)c2ccc(F)c(F)c2Nc2ccc(I)cc2F)C(C)(C)C)cc1,Activity,[10],Non-Toxic
same,inhibition,[11],inactive
same,Activity,[12],Non-Toxic
same,inhibition,[2],Active
same,inhibition,[3],Active
same,inhibition,[13],inactive
same,inhibition,[14],Active
same,inhibition,[15],Active
same,Activity,[4],Active
same,inhibition,[16],inactive
same,inhibition,[17],inactive
same,Drug uptake,[18],Active
same,inhibition,[7],Active
same,Activity,[19],Non-Toxic
same,inhibition,[20],Dose-dependent effect
O=C1CCC(N2C(=O)c3ccc(NCCOCCOCCOCCOCCOCCNCCCONC(=O)c4ccc(F)c(F)c4Nc4ccc(I)cc4F)cc3C2=O)C(=O)N1 (stereo not drawn),inhibition,[21],Active
same,inhibition,[22],inactive
same,inhibition,[23],inactive
same,inhibition,[24],Active
same,inhibition,[25],inactive
same,inhibition,[26],inactive
same,inhibition,[20],Dose-dependent effect
Cc1ncsc1-c1ccc([C@H](C)NC(=O)[C@@H]2C[C@@H](O)CN2C(=O)[C@@H](NC(=O)CCCCCCCCCCCNCCCCONC(=O)c2ccc(F)c(F)c2Nc2ccc(I)cc2F)C(C)(C)C)cc1,Activity,[10],Non-Toxic
same,inhibition,[11],inactive
same,Activity,[12],Non-Toxic
same,inhibition,[2],Active
same,inhibition,[3],Active
same,inhibition,[13],inactive
same,Activity,[27],Active
same,Activity,[28],Active
same,Activity,[29],Active
same,inhibition,[14],Active
same,inhibition,[15],Active
same,Activity,[4],Active
same,inhibition,[16],inactive
same,inhibition,[17],inactive
same,Drug uptake,[18],Active
same,Activity,[30],Active
same,inhibition,[7],Active
same,Activity,[19],Non-Toxic
same,inhibition,[20],Dose-dependent effect
CN1C(=O)CCC(N2C(=O)c3ccc(NCCOCCOCCOCCOCCOCCNCCCONC(=O)c4ccc(F)c(F)c4Nc4ccc(I)cc4F)cc3C2=O)C1=O (stereo not drawn),inhibition,[21],inactive
same,inhibition,[6],inactive
same,Activity,[31],inactive
